# Legend:
# [1] = tested on: Leishmania amazonensis; assay: Reduction of Leishmania amazonensis 575 infection in mouse peritoneal macrophage at 5 uM after 48 hrs; format: functional; parameters: scale not given: the % may be the effect or the level left
# Procedure, shortened: (§1)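 Peritoneal macrophages from female albino Swiss mice were grown on glass slides in DMEM with 20% heat-inactivated FBS at 37 °C, 5% CO2. Cells were infected with L. amazonensis promastigotes at 1:10 cell:parasite for 4 h, then treated for 48 h. Slides were methanol-fixed and Giemsa-stained, and 500 random cells were scored for infection rate. Values are the mean of two experiments.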
# [2] = tested on: Leishmania amazonensis; assay: Reduction of Leishmania amazonensis 575 infection in mouse peritoneal macrophage at 1 uM after 48 hrs; format: functional; parameters: scale not given: the % may be the effect or the level left; procedure, shortened: as §1
# [3] = Cytotoxicity against Vero cells by MTT assay; format: cell-based; details: African green monkey
# Procedure, shortened: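 Vero cells were exposed to compounds for 72 h at 37 °C, then incubated with MTT for 4 h. Formazan was dissolved in DMSO and read at 540 nm. CC50 was derived by linear regression, with ANOVA and Dunnett's test.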
# [4] = tested on: Leishmania amazonensis; assay: Reduction of Leishmania amazonensis 575 infection in mouse peritoneal macrophage at 25 uM after 48 hrs; format: functional; parameters: scale not given: the % may be the effect or the level left; procedure, shortened: as §1
# [5] = tested on: Trypanosoma cruzi; assay: Reduction of Trypanosoma cruzi Y amastigotes infection in Vero cells at 1 uM after 48 hrs; format: functional; parameters: scale not given: the % may be the effect or the level left
# Procedure, shortened: (§2)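 Vero cells on glass slides in DMEM with 5% FBS at 37 °C, 5% CO2 were infected with culture-derived trypomastigotes at 1:10 cell:parasite for 6 h. Non-adherent parasites were washed off, and cells were treated for 48 h. Slides were methanol-fixed and Giemsa-stained, and 500 random cells were examined at 1000× for infection rate. Values are the mean of two experiments.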
# [6] = tested on: Trypanosoma cruzi; assay: Antiprotozoal activity against Trypanosoma cruzi Y in vero cells; format: functional, organism-based
# [7] = tested on: Trypanosoma cruzi; assay: Reduction of Trypanosoma cruzi Y amastigotes infection in Vero cells at 25 uM after 48 hrs; format: functional; parameters: scale not given: the % may be the effect or the level left; procedure, shortened: as §2
# [8] = tested on: Trypanosoma cruzi; assay: Reduction of Trypanosoma cruzi Y amastigotes infection in Vero cells at 5 uM after 48 hrs; format: functional; parameters: scale not given: the % may be the effect or the level left; procedure, shortened: as §2
# [9] = tested on: Leishmania amazonensis; assay: Antiprotozoal activity against Leishmania amazonensis 575 in vero cells; format: functional, organism-based; details: promastigotes, in the assay text read “promastigotes” for “in vero cells”
# Procedure, shortened: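 Axenic growth assay: L. amazonensis 575 promastigotes were grown in Schneider's medium with 5% heat-inactivated FBS, and T. cruzi Y epimastigotes in LIT medium with 10% FBS. Parasites at 1 × 10^6 cells/ml were exposed to 0.2–100 µM for 72 h at 28 °C. Survivors were counted in a Neubauer chamber. Three experiments were run in triplicate, and IC50 was derived by linear regression.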
# [10] = tested on: Leishmania chagasi; assay: Antiprotozoal activity against Leishmania chagasi PP75 in vero cells; format: functional, organism-based
# [11] = tested on: Leishmania amazonensis; assay: Reduction of Leishmania amazonensis 575 amastigotes infection in mouse peritoneal macrophage at 10 uM after 48 hrs; format: functional; parameters: scale not given: the % may be the effect or the level left; procedure, shortened: as §1
Structure (SMILES),IC50 [6] [µM],IC50 [9] [µM],IC50 [10] [µM],Activity [1] [%],Activity [2] [%],CC50 [3] [µM],Activity [4],Activity [5] [%],Activity [7] [%],Activity [8] [%],Activity [11] [%]
O=C(Cn1ccnc1[N+](=O)[O-])NCc1ccccc1 [BENZNIDAZOLE],14.6,–,–,–,–,> 1000,–,–,92,–,–
C[C@@H]1[C@H](O)[C@@H](C)/C=C/C=C/C=C/C=C/C=C/C=C/C=C/[C@H](O[C@@H]2O[C@H](C)[C@@H](O)[C@H](N)[C@@H]2O)C[C@@H]2O[C@](O)(C[C@@H](O)C[C@@H](O)[C@H](O)CC[C@@H](O)C[C@@H](O)CC(=O)O[C@H]1C)C[C@H](O)[C@H]2C(=O)O [AMPHOTERICIN B],–,0.31,0.25,–,–,98.4,–,–,–,–,97
CCCc1ccc(S(=O)(=O)Nc2cc(OC)cc3ccc(C)nc23)cc1,> 100,> 100,> 100,–,–,–,–,–,–,–,–
CCCc1ccc(S(=O)(=O)Nc2c(Br)cc(Br)c3cccnc23)cc1,> 100,> 100,> 100,–,–,–,–,–,–,–,–
O=S(=O)(Nc1cccc2cccnc12)c1cc(Br)c(Br)s1,> 100,2.85,0.53,–,–,68.7,–,–,–,–,–
CC(C)c1cc(C(C)C)c(S(=O)(=O)Nc2cccc3cccnc23)c(C(C)C)c1,> 100,> 100,> 100,–,–,–,–,–,–,–,–

# Further lines, with some results ahead:
IC50 [6] [µM],IC50 [9] [µM],IC50 [10] [µM],Structure (SMILES),Activity [1] [%],Activity [2] [%],CC50 [3] [µM],Activity [4],Activity [5] [%],Activity [7] [%],Activity [8] [%],Activity [11] [%]
31.8,2.25,0.56,O=S(=O)(Nc1cccc2cccnc12)c1cnc(Cl)c(Br)c1,67.1,52,67.4,84.8%,78.6,96.4,85.2,–
> 100,4.94,2.99,O=S(=O)(Nc1cccc2cccnc12)c1ccc(Br)cc1,–,–,88.7,–,–,–,–,–
> 100,> 100,> 100,O=[N+]([O-])c1ccc(S(=O)(=O)Nc2cccc3cccnc23)cc1,–,–,–,–,–,–,–,–
> 100,7.18,3.53,CN(C)c1cccc2c(S(=O)(=O)Nc3cccc4cccnc34)cccc12,48.2,25.7,84.2,Toxic,–,–,–,–
> 100,6.27,2.18,O=S(=O)(Nc1cccc2cccnc12)c1ccc(-c2ccccc2)cc1,72.3,60,245,82.1%,–,–,–,–
> 100,2.12,0.45,O=S(=O)(Nc1cccc2cccnc12)c1cc(F)cc(F)c1,–,–,66.3,–,–,–,–,–
> 100,14.5,14,CCCc1ccc(S(=O)(=O)Nc2cccc3cccnc23)cc1,52.2,18.7,64.4,63.7%,–,–,–,–
> 100,> 100,> 100,O=S(=O)(Nc1cccc2cccnc12)c1ccc(F)cc1,–,–,–,–,–,–,–,–

# — ChEMBL document CHEMBL1137540, “Synthesis and in vitro evaluation of leishmanicidal and trypanocidal activities of N-quinolin-8-yl-arylsulfonamides” (Bioorg Med Chem, 2007)
